Bioassay records as filed in PubChem BioAssay.
Shown are actives, neighbours in structure and some others; about 5.8% of the full set was active somewhere.
GASC1 inh – inhibitors of GASC-1 (KDM4C) histone demethylase, primary screen, biochemical, single concentration HTS; GST-KDM4C 2-372, H3K9me3 peptide, LANCE TR-FRET; inhibition, % at 12.5 µM; actives 0.15% (n = 96,000);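 active = mean replicate inhibition above about 25%, with at least 55% of replicates also reaching it, limit read from the data, passing the limit was not always enough; inconclusive = only one of those two conditions met; inactive = neither condition met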
Target sequence (Q9H3R0 2-372 limits assumed): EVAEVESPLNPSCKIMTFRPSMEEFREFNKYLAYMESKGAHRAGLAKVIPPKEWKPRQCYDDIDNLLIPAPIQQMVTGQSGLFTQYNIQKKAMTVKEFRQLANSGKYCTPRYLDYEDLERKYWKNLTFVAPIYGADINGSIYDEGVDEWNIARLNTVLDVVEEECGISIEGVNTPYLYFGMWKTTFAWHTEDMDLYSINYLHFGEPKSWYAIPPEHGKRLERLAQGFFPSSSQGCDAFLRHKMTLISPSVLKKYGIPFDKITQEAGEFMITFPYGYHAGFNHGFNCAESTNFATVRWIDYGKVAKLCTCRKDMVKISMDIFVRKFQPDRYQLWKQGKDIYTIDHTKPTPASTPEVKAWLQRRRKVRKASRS
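Material: N-terminal GST-fused human GASC-1 (KDM4C) fragment, residues 2-372. Input: 10 nM enzyme. Incubation: enzyme reaction 30 min, then detection 60 min, both room temperature. Doses: one test concentration per compound. Read-out basis: inhibition from TR-FRET ratio decrease. Detection: LANCE TR-FRET, excitation 340 nm, emissions 618 and 671 nm.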
IDH1 R132H inh – inhibitors of IDH1 R132H reductase, primary screen, biochemical, plate reader, single point; inhibition, % at 10 µM; actives 0.18% (n = 70,000); AID 624101, 2012; diaphorase/resazurin fluorescence, 60 min; in the data active = inhibition above about 34%; inconclusive = no clear call, values can overlap the other calls; inactive = below about 11%
Target sequence (O75874 whole entry R132H): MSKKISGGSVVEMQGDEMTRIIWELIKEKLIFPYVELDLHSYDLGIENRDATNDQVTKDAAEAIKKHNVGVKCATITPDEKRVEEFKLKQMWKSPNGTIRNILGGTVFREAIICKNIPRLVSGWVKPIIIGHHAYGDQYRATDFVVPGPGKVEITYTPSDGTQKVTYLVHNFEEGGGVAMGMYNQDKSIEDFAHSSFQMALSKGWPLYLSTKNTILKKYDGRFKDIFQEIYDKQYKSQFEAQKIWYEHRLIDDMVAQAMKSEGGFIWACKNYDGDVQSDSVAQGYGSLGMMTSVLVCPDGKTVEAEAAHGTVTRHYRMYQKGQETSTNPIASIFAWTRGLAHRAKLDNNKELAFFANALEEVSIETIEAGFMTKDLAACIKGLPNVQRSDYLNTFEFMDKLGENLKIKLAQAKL
T cruzi growth-1 – T. cruzi intracellular proliferation inhibitors, primary screen, cell-based, beta-gal Tulahuen parasites, NIH3T3 host, luminescence | T. cruzi beta-gal in NIH3T3, GalScreen luminescence, 90 h | inhibition, % at 8.34 µM | actives 5.9% (n = 77,000);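 active = mean inhibition above about 93%, with at least 55% of replicates each passing it, limit read from the data, passing the limit was not always enough; inconclusive = only one of those two conditions holds; inactive = neither condition holds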
Pf Dd2 inh – P. falciparum Dd2 growth inhibitors, primary screen, SYBR Green fluorescence, single dose replicates; AID 1159554, 2015; activity change, % at 10 µM; 72 h; active compounds read low; actives 2.3% (n = 94,000); in the data active = activity change below about -80%; inconclusive = no clear call, values can overlap the other calls
T cruzi growth-2 – T. cruzi intracellular proliferation inhibitors, confirmation, cell-based, NIH3T3 host, beta-gal parasite, luminescence, cherry-pick; shares compounds with T cruzi growth-1; T. cruzi beta-gal in NIH3T3, GalScreen luminescence, 90 h; inhibition, % at 8.35 µM; actives 72% (n = 5,600);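 active = mean replicate inhibition above about 95% and at least 55% of replicates individually reaching it, limit read from the data; inconclusive = only one of the two criteria is met; inactive = neither criterion is met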
T cruzi growth-3 – inhibitors of intracellular T. cruzi replication, confirmation, NIH3T3 host cells, beta-gal parasites, cherry-pick, set 2. shares compounds with T cruzi growth-1. T. cruzi beta-gal in NIH3T3, GalScreen luminescence, 90 h. inhibition, % at 2.09 µM. actives 21% (n = 5,600). AID 651740, 2012;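 active = mean inhibition above about 95%, with at least 55% of replicates also reaching it, limit read from the data; inconclusive = meets just one of the two conditions; inactive = meets neither condition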
3T3 cytotox – cytotoxicity in mouse NIH/3T3 fibroblasts, confirmation, cytotoxicity control for T. cruzi proliferation inhibitor project, cell-based, cherry-pick, single point. cytotoxicity (signal decrease), % at 8.35 µM. NIH/3T3 viability, CellTiter-Glo ATP luminescence, 90 h. shares compounds with T cruzi growth-1. actives 14% (n = 5,600). AID 651742, 2012;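 active = mean signal decrease across replicates above about 35% based on untreated-well scatter, with enough replicates individually passing, limit read from the data; inconclusive = no rule stated though some were filed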
3T3 cytotox 2 – NIH/3T3 fibroblast cytotoxicity, confirmation, cytotoxicity control, cell-based, cherry-pick, single point, set 2 | actives 56% (n = 5,600) | inhibition, % at 24.9 µM | shares compounds with T cruzi growth-1 | NIH/3T3 viability, CellTiter-Glo ATP luminescence, 90 h | AID 651744, 2012;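 active = mean loss of cell viability signal at or above a set limit, and enough replicates individually reaching it; inconclusive = meets only the mean limit or only the replicate share; inactive = meets neither condition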
Large screens that a line does not name were inactive (follow-up assays come after a bar, where shown); ! = not confirmed by another sample.

COc1ccccc1NC(=O)N1CCCCN2[C@H](C1)[C@H](c1ccc(C#CC3CC3)cc1)[C@@H]2CO	T cruzi growth-1 100 (no result: GASC1 inh, IDH1 R132H inh) | T cruzi growth-2 105 | T cruzi growth-3 inactive | 3T3 cytotox inactive | 3T3 cytotox 2 30
Cc1ccc(-c2ccc([C@@H]3[C@@H](CO)N4CCCCN(S(=O)(=O)c5cccc(C)c5)C[C@H]34)cc2)cc1	T cruzi growth-1 107 (no result: GASC1 inh, IDH1 R132H inh) | T cruzi growth-2 101 | T cruzi growth-3 115 | 3T3 cytotox 54 | 3T3 cytotox 2 104
O=C(C[C@H]1C[C@@H]2c3cc(NC(=O)c4ccc5c(c4)OCO5)ccc3O[C@@H]2[C@@H](CO)O1)NCc1cc(F)ccc1F	none
CC(C)CC#Cc1cnc2c(c1)C(=O)N([C@@H](C)CO)C[C@@H](C)[C@@H](CN(C)Cc1ccccc1F)O2	T cruzi growth-1 inconclusive | T cruzi growth-2 107 | T cruzi growth-3 inactive | 3T3 cytotox inconclusive | 3T3 cytotox 2 32
C[C@H]1CN([C@@H](C)CO)S(=O)(=O)c2ccc(C#Cc3ccccc3F)cc2O[C@@H]1CN(C)C(=O)Cc1ccccc1	T cruzi growth-1 120.8 | T cruzi growth-2 105.7 | T cruzi growth-3 106.8 | 3T3 cytotox inactive | 3T3 cytotox 2 103.0
CC(C)CC#Cc1ccc2c(c1)O[C@H](CN(C)C(=O)Nc1ccccc1F)[C@H](C)CN([C@H](C)CO)S2(=O)=O	none
CC(=O)N1CC(=O)N2[C@H](C1)[C@@H](c1ccc(-c3ccc(C(=O)N(C)C)cc3)cc1)[C@@H]2CO	none (no result: IDH1 R132H inh, T cruzi growth-1)
COc1ccc(S(=O)(=O)N2C[C@H](O)COC[C@H]3O[C@H](CC(=O)NCc4ccc(Cl)c(Cl)c4)CC[C@@H]32)cc1	T cruzi growth-1 inconclusive (no result: IDH1 R132H inh) | T cruzi growth-2 inactive | T cruzi growth-3 inactive | 3T3 cytotox inactive | 3T3 cytotox 2 43.7
C[C@@H]1CCCCO[C@H](CN(C)Cc2ccc(C(=O)O)cc2)[C@H](C)CN([C@@H](C)CO)C(=O)c2cc(NC(=O)CCC(F)(F)F)ccc2O1	none
O=C(NCc1ccc(F)cc1)[C@@H]1[C@@H](CO)[C@@H]2Cn3c(cccc3=O)[C@@H]2N1CCC(F)(F)F	T cruzi growth-1 143 (no result: IDH1 R132H inh, Pf Dd2 inh) | T cruzi growth-2 inactive | T cruzi growth-3 inactive | 3T3 cytotox inactive | 3T3 cytotox 2 inactive
O=C(C[C@H]1CC[C@@H]2NC[C@H](O)COC[C@H]2O1)NCCc1ccncc1	none (no result: IDH1 R132H inh, Pf Dd2 inh)
O=S(=O)(c1cccc(F)c1)N1CC[C@@H]2[C@@H](CO)Nc3ccc(C#Cc4ccccc4F)cc3[C@@H]21	T cruzi growth-1 inconclusive (no result: IDH1 R132H inh) | T cruzi growth-2 104 | T cruzi growth-3 112 | 3T3 cytotox inactive | 3T3 cytotox 2 inactive
COc1ccccc1NC(=O)N1CCCCN2[C@H](CO)[C@H](c3ccc(-c4ccc(C)cc4)cc3)[C@@H]2C1	none (no result: IDH1 R132H inh)
O=C(C1CCCC1)N1CCCCN2[C@@H](CO)[C@H](c3ccc(C#CC4(O)CCCC4)cc3)[C@@H]2C1	T cruzi growth-1 inconclusive (no result: GASC1 inh, IDH1 R132H inh) | T cruzi growth-2 97.7 | T cruzi growth-3 inactive | 3T3 cytotox inactive | 3T3 cytotox 2 43.8
CCCC#Cc1ccc2c(c1)O[C@H](CN(C)C(=O)c1ccccc1F)[C@H](C)CN([C@@H](C)CO)S2(=O)=O	none
CN1C(=O)c2cc(NC(=O)c3ccc(C(F)(F)F)cc3)ccc2OC[C@@H]2O[C@H](CC(=O)NC3Cc4ccccc4C3)CC[C@H]21	T cruzi growth-1 105 (no result: IDH1 R132H inh) | T cruzi growth-2 113 | T cruzi growth-3 inactive | 3T3 cytotox inactive | 3T3 cytotox 2 inconclusive
C[C@H]1CN([C@@H](C)CO)S(=O)(=O)c2ccc(C#CCN(C)C)cc2O[C@H]1CN(C)Cc1ccccc1F	T cruzi growth-1 100 | T cruzi growth-2 96 | T cruzi growth-3 inactive | 3T3 cytotox inactive | 3T3 cytotox 2 34
C[C@@H]1CN([C@@H](C)CO)S(=O)(=O)c2ccc(C3=CCCC3)cc2O[C@H]1CN(C)S(=O)(=O)c1ccc(F)cc1	T cruzi growth-1 115.5 | T cruzi growth-2 97.4 | T cruzi growth-3 98.9 | 3T3 cytotox inactive | 3T3 cytotox 2 26.8
C[C@H](CO)N1C[C@H](C)[C@H](CN(C)S(=O)(=O)c2ccccc2)OCCCC[C@H](C)Oc2ccc(N(C)C)cc2C1=O	none
N#Cc1cccc(-c2ccc3c(c2)[C@H]2[C@H](CCN2C(=O)c2ccncc2)[C@H](CO)N3)c1	T cruzi growth-1 117.9, Pf Dd2 inh -80.2 (no result: IDH1 R132H inh) | T cruzi growth-2 inactive | T cruzi growth-3 inactive | 3T3 cytotox inactive | 3T3 cytotox 2 inactive
COC(=O)C[C@H]1CC[C@@H]2[C@H](COc3ccc(NC(=O)c4cccs4)cc3C(=O)N2C)O1	none (no result: IDH1 R132H inh)
COCC(=O)Nc1ccc2c(c1)[C@@H]1C[C@H](CC(=O)NCc3cc(F)ccc3F)O[C@H](CO)[C@@H]1O2	none
O=C(c1ccc(F)cc1)N1CCCCN2[C@H](CO)[C@@H](c3ccc(C#CC4(O)CCCC4)cc3)[C@H]2C1	T cruzi growth-1 100 (no result: IDH1 R132H inh) | T cruzi growth-2 inactive | T cruzi growth-3 inactive | 3T3 cytotox inactive | 3T3 cytotox 2 inactive
C[C@H]1CN([C@@H](C)CO)S(=O)(=O)c2ccc(/C=C/c3ccccc3)cc2O[C@H]1CN(C)Cc1ccccc1	T cruzi growth-1 110.0 (no result: GASC1 inh) | T cruzi growth-2 97.0 | T cruzi growth-3 113.2 | 3T3 cytotox inactive | 3T3 cytotox 2 103.1
COc1cccc(C#Cc2ccc([C@@H]3[C@H](C#N)N(C(=O)C4CC4)[C@H]3CO)cc2)c1	T cruzi growth-1 inconclusive (no result: IDH1 R132H inh) | T cruzi growth-2 inactive | T cruzi growth-3 112 | 3T3 cytotox inactive | 3T3 cytotox 2 25
CN1C(=O)c2cc(NC(=O)Cc3cccs3)ccc2OC[C@@H]2O[C@H](CC(=O)NCCc3ccncc3)CC[C@H]21	none (no result: IDH1 R132H inh, Pf Dd2 inh)
CCCNC(=O)N(C)C[C@@H]1Oc2cc(C#CCN(C)C)ccc2S(=O)(=O)N([C@H](C)CO)C[C@H]1C	none
C[C@@H]1CN([C@H](C)CO)C(=O)c2cc(C#CCN(C)C)cnc2O[C@H]1CN(C)Cc1cccc(F)c1	none
N#C[C@@H]1[C@@H](c2ccc(C#Cc3ccccc3F)cc2)[C@H](CO)N1C(=O)c1cccnc1	none (no result: IDH1 R132H inh)
CO[C@H]1CN(C)C(=O)c2cc(NC(=O)CC(F)(F)F)ccc2OC[C@@H](C)N(CC2CC2)C[C@H]1C	none (no result: IDH1 R132H inh, T cruzi growth-1)
